Here are results for 6 compounds from ChEMBL document CHEMBL1833917, “Antimalarial activity of physalins B, D, F, and G” (J Nat Prod, 2011).

Series [1] in a line: Cytotoxicity against BALB/c mouse splenocytes assessed as [3H]thymidine incorporation after 24 hrs by beta counting. It is filed as cell-based, Splenocyte. The conditions noted are these: read-out: LC50. A digest of the protocol:
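BALB/c splenocytes, 6 × 10^5 cells/well, in DMEM + 10% FCS + 50 μg/mL gentamycin. Compounds were tested at five concentrations in triplicate. 3H-thymidine (1 μCi/well) was added, followed by 24 h at 37 °C, 5% CO2, then β-counting. Cytotoxicity was taken relative to untreated cultures and LC50 derived. Means ± SD of three experiments.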
For orientation: Incorporation of labelled thymidine or its analogues reports DNA synthesis.

Series [2] can be described thus: Selectivity index, ratio of LC50 for mouse splenocytes to IC50 for chloroquine-resistant and mefloquine-sensitive Plasmodium falciparum W2. Summed up: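 SI = splenocyte LC50 (3H-thymidine assay) divided by W2 P. falciparum IC50 (3H-hypoxanthine assay), each from three independent experiments.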
Series [3] relates to Plasmodium berghei. Briefly: Antimalarial activity against Plasmodium berghei NK65 infected in mouse assessed as reduction of parasitemia level at 50 mg/kg, ip qd for 4 days by optical microscopy analysis. Format: functional, organism-based. On the set-up: dose 50 mg/kg. A digest of the protocol: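 Male SPF Swiss mice, 5 weeks old, infected with P. berghei NK65 (line kept by weekly ip blood passage of 10^6 infected RBC). Groups of five were dosed ip daily for 4 days from the first day of infection, in 200 μL saline plus 10% DMSO. Chloroquine 50 mg/kg and vehicle served as controls. Parasitemia was counted by microscopy on methanol-fixed, fast-panoptic-stained blood smears on days 4–8. Reduction was calculated versus vehicle. Two replicate experiments were run.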

A further series deals with Plasmodium falciparum. The series can be described thus: Antimalarial activity against chloroquine-resistant and mefloquine-sensitive Plasmodium falciparum W2 infected in human O-positive erythrocytes assessed as inhibition of parasite growth by [3H]hypoxanthine incorporation assay. It is filed as functional, organism-based. Summed up:
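Compounds were tested at several concentrations, diluted in 4% DMSO/RPMI without hypoxanthine, with mefloquine as control. Growth was measured by 3H-hypoxanthine uptake versus untreated wells. Triplicate, means ± SD of three independent experiments.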

Series [4] concerns Plasmodium berghei. The series can be described thus: Antimalarial activity against Plasmodium berghei NK65 infected in mouse assessed as reduction of parasitemia level at 50 to 100 mg/kg, ip qd for 4 days measured on day 8 postinfection by optical microscopy analysis. Format: functional. Details: scale not given: the % may be the effect or the level left. Conditions: dose mg/kg 50-100; route intraperitoneal. Summed up:
(§1)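 Male Swiss mice (5-week-old, SPF), groups of five, infected with P. berghei NK65 (line kept by weekly ip blood passage of 10^6 infected RBC). Dosing ip, 200 μL, daily for four consecutive days from the first day of infection, in saline + 10% DMSO. Comparators were chloroquine 50 mg/kg and 10% DMSO/saline mock. Survival was monitored to day 24.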

For series [5], the system named is Plasmodium berghei. Briefly: Antimalarial activity against Plasmodium berghei NK65 infected in mouse assessed as reduction of host mortality at 100 mg/kg, ip qd for 4 days measured on day 24 postinfection. Conditions: route intraperitoneal. It is filed as functional. On the set-up: scale not given: the % may be the effect or the level left. Summed up:
as §1

The subject of series [6] is Plasmodium berghei. The series can be described thus: Antimalarial activity against Plasmodium berghei NK65 infected in mouse assessed as reduction of parasitemia level at 50 to 100 mg/kg, ip qd for 4 days by optical microscopy analysis. Format: functional, organism-based. A digest of the protocol: as §1
Series [7] has as its system Plasmodium berghei. Briefly: Antimalarial activity against Plasmodium berghei NK65 infected in mouse assessed as reduction of host mortality at 50 to 100 mg/kg, ip qd for 4 days measured on day 7. Format: functional, organism-based. A digest of the protocol:
as §1

Activity calls are given as the source filed them. No cut-off for these calls is given here.

For the compound `OC(c1cc(C(F)(F)F)nc2c(C(F)(F)F)cccc12)C1CCCCN1` (centres undefined) [MEFLOQUINE], the CC50 at 24 h in series [1] is 9.5 µM. Also, the “Ratio LC50/IC50” value in series [2] was 238.

As to `CCN(CC)CCCC(C)Nc1ccnc2cc(Cl)ccc12` (centres undefined), in the series with Plasmodium berghei [3], the result was Active.

Broadly, the IC50 is the concentration needed to halve the response being measured. Take `C[C@@]12C[C@H]3OC(=O)[C@@H]1CO[C@@]14O[C@]5([C@H]2C1=O)[C@@](O)(CC[C@H]1[C@H]4C[C@@H](O)[C@@]2(O)CC=CC(=O)[C@]12C)C(=O)O[C@@]35C` [PHYSALIN D]: the IC50 in the series on Plasmodium falciparum is 55 µM. For the same compound, in series [1], the CC50 at 24 h worked out at 570 µM. In series [2], the “Ratio LC50/IC50” value was determined as 10.4. Moreover, the Activity in the series on Plasmodium berghei [4] came out at 65%; with Plasmodium berghei [5] it was 25%.

For the compound `C[C@]12C(=O)C=CCC1=CC[C@@H]1[C@@H]2CC[C@]2(O)C(=O)O[C@@]3(C)[C@H]4C[C@]5(C)[C@@H](CO[C@@]16O[C@@]32[C@H]5C6=O)C(=O)O4` [PHYSALIN B], the IC50 with Plasmodium falciparum was 2.8 µM. In addition, the CC50 at 24 h in series [1] stood at 33.9 µM. Besides, in series [2], the “Ratio LC50/IC50” value is 12.3.

On to `C[C@@]12C[C@H]3OC(=O)[C@@H]1CO[C@]14O[C@]5([C@H]2C1=O)[C@@](O)(CC[C@H]1[C@H]4C[C@H]2O[C@]24CC=CC(=O)[C@]14C)C(=O)O[C@@]35C` [PHYSALIN F], for which the IC50 with Plasmodium falciparum came to 2.2 µM. Moreover, the CC50 at 24 h in series [1] worked out at 13.3 µM. For the same compound, the “Ratio LC50/IC50” value in series [2] turned out to be 5.94. In addition, in the series on Plasmodium berghei [6], the result was inactive. The result in the series on Plasmodium berghei [7] was Active.

Regarding `C[C@]12C(=O)C=CC=C1[C@@H](O)C[C@@H]1[C@@H]2CC[C@@]2(O)C(=O)O[C@@]3(C)[C@H]4C[C@]5(C)[C@@H](CO[C@@]16O[C@]23[C@H]5C6=O)C(=O)O4` [PHYSALIN G], the IC50 in the series on Plasmodium falciparum amounted to 6.7 µM. In addition, in series [1], the CC50 at 24 h came to 37.5 µM. Besides, in series [2], the “Ratio LC50/IC50” value is given as 5.6.
